Assay results reported in the RNAGym collection of RNA variant scans (doi:10.1038/s41586-018-0170-7).

B1: tRNA (parent)
chain: GUUCCGUUGGCGUAAUGGUAACGCGUCUCCCUCCUAAGGAGAAGACUGCGGGUUCGAGUCCCGUACGGAACG

Variants of: B1
Assay: yeast fitness, log relative to wild type (ln ratio); higher = fitter; tRNA-Arg(CCU), competitive growth, 37 C, 1 M NaCl
Summary of the method: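 A combinatorial tRNA-Arg(CCU) variant library was carried on a HIS3 centromeric plasmid in BY4742 lacking the chromosomal gene, from two independent transformations. Pools grew 4 generations in SC-HIS at 30 °C, then ~6.5 generations (~26.5 h) in SC-HIS 1M NaCl at 37 °C, with three outputs per input. Variants were counted by 125 bp paired-end Illumina sequencing. Fitness is ln of each genotype's generations (OD-scaled log2 output/input frequency, inverse-variance weighted across replicates) over the wild-type's.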

Variant | yeast fitness (ln)
GCUCCGUUGGCGUAAUGGUAACGCGUUUCCCUCCUAAGGAGAAGAUUGCGGGUUCGAGUCCCGUACGGGGUG [U2C C27U C46U A69G A70G C71U] | -0.0348
GGUCCGUUGGCGUAAUGGUAACGCGUUUCCCUCCUAAGGAGAAGACUGCGGGUUCGAGUCCCGUACGGGUUG [U2G C27U A69G A70U C71U] | -0.518
AGUCCAUUGGCGUAAUGGUAACGCGUUUCCCUCCUAAGGAGAAGAUUGCGGGUUCGAGUCCCGUAUGGGGUG [G1A U2G G6A C27U C46U C66U A69G A70G C71U] | -0.407
AUUCCGUUGGCGUAAUGGUAACGCGUCUCCCUCCUAAGGAGACGACUGCGGGUUCGAGUCCCGUACGGAUCG [G1A A43C A70U] | -0.13
AGUCCGUUGGCGUAAUGGUAACGCGUUUCCCUCCUAAGGAGAAGACUGCGGGUUCGAGUCCCGUACGGGACG [G1A U2G C27U A69G] | -0.145
GUUCCUUUGGCGUAAUGGUAACGCGUCUCCCUCCUAAGGAGAAGAUUGCGGGUUCGAGUCCCGUACGGGGCG [G6U C46U A69G A70G] | -0.158
GCUCCGUUGGCGUAAUGGUAACGCGUUUCCCUCCUAAGGAGACGAUUGCGGGUUCGAGUCCCGUAAGGGAUG [U2C C27U A43C C46U C66A A69G C71U] | -0.41
GUUCCAUUGGCGUAAUGGUAACGCGUUUCCCUCCUAAGGAGAAGACUGCGGGUUCGAGUCCCGUACGGGUUG [G6A C27U A69G A70U C71U] | -0.416
GUUCCUUUGGCGUAAUGGUAACGCGUCUCCCUCCUAAGGAGAAGACUGCGGGUUCGAGUCCCGUAAGGAUUG [G6U C66A A70U C71U] | -0.412
AGUCCGUUGGCGUAAUGGUAACGCGUUUCCCUCCUAAGGAGAAGAUUGCGGGUUCGAGUCCCGUACGGAUCG [G1A U2G C27U C46U A70U] | -0.293
GGUCCUUUGGCGUAAUGGUAACGCGUUUCCCUCCUAAGGAGACGAUUGCGGGUUCGAGUCCCGUAAGGAAUG [U2G G6U C27U A43C C46U C66A C71U] | -0.363
GUUCCUUUGGCGUAAUGGUAACGCGUCUCCCUCCUAAGGAGACGAUUGCGGGUUCGAGUCCCGUAAGGGGCG [G6U A43C C46U C66A A69G A70G] | -0.147
GCUCCUUUGGCGUAAUGGUAACGCGUUUCCCUCCUAAGGAGACGACUGCGGGUUCGAGUCCCGUAAGGAGCG [U2C G6U C27U A43C C66A A70G] | -0.0266
GGUCCAUUGGCGUAAUGGUAACGCGUCUCCCUCCUAAGGAGAAGACUGCGGGUUCGAGUCCCGUAUGGAGUG [U2G G6A C66U A70G C71U] | -0.253
ACUCCUUUGGCGUAAUGGUAACGCGUUUCCCUCCUAAGGAGACGAUUGCGGGUUCGAGUCCCGUAUGGAUCG [G1A U2C G6U C27U A43C C46U C66U A70U] | -0.243
GCUCCGUUGGCGUAAUGGUAACGCGUCUCCCUCCUAAGGAGACGACUGCGGGUUCGAGUCCCGUACGGGAUG [U2C A43C A69G C71U] | -0.138
GCUCCUUUGGCGUAAUGGUAACGCGUUUCCCUCCUAAGGAGAAGACUGCGGGUUCGAGUCCCGUAAGGGUUG [U2C G6U C27U C66A A69G A70U C71U] | -0.525
AGUCCGUUGGCGUAAUGGUAACGCGUCUCCCUCCUAAGGAGAAGACUGCGGGUUCGAGUCCCGUAUGGGGUG [G1A U2G C66U A69G A70G C71U] | -0.165
GUUCCGUUGGCGUAAUGGUAACGCGUCUCCCUCCUAAGGAGAAGAUUGCGGGUUCGAGUCCCGUACGGAUUG [C46U A70U C71U] | -0.129

Variant | yeast fitness (ln)
GGUCCAUUGGCGUAAUGGUAACGCGUCUCCCUCCUAAGGAGAAGAUUGCGGGUUCGAGUCCCGUACGGGAUG [U2G G6A C46U A69G C71U] | -0.124
GGUCCGUUGGCGUAAUGGUAACGCGUCUCCCUCCUAAGGAGAAGAUUGCGGGUUCGAGUCCCGUACGGGGCG [U2G C46U A69G A70G] | -0.131
AGUCCGUUGGCGUAAUGGUAACGCGUUUCCCUCCUAAGGAGACGAUUGCGGGUUCGAGUCCCGUAUGGGAUG [G1A U2G C27U A43C C46U C66U A69G C71U] | -0.383
ACUCCAUUGGCGUAAUGGUAACGCGUCUCCCUCCUAAGGAGACGAUUGCGGGUUCGAGUCCCGUACGGGUCG [G1A U2C G6A A43C C46U A69G A70U] | -0.0463
ACUCCUUUGGCGUAAUGGUAACGCGUCUCCCUCCUAAGGAGAAGACUGCGGGUUCGAGUCCCGUAUGGGUCG [G1A U2C G6U C66U A69G A70U] | -0.244
GUUCCUUUGGCGUAAUGGUAACGCGUUUCCCUCCUAAGGAGACGAUUGCGGGUUCGAGUCCCGUACGGAUUG [G6U C27U A43C C46U A70U C71U] | -0.336
AUUCCGUUGGCGUAAUGGUAACGCGUUUCCCUCCUAAGGAGAAGACUGCGGGUUCGAGUCCCGUAUGGGGUG [G1A C27U C66U A69G A70G C71U] | -0.361
AGUCCUUUGGCGUAAUGGUAACGCGUCUCCCUCCUAAGGAGACGAUUGCGGGUUCGAGUCCCGUAUGGGUUG [G1A U2G G6U A43C C46U C66U A69G A70U C71U] | -0.499
GUUCCGUUGGCGUAAUGGUAACGCGUUUCCCUCCUAAGGAGACGACUGCGGGUUCGAGUCCCGUAUGGGUCG [C27U A43C C66U A69G A70U] | -0.361
GGUCCGUUGGCGUAAUGGUAACGCGUUUCCCUCCUAAGGAGACGACUGCGGGUUCGAGUCCCGUAAGGGAUG [U2G C27U A43C C66A A69G C71U] | -0.355
ACUCCAUUGGCGUAAUGGUAACGCGUUUCCCUCCUAAGGAGACGAUUGCGGGUUCGAGUCCCGUACGGGGUG [G1A U2C G6A C27U A43C C46U A69G A70G C71U] | -0.0929
AUUCCAUUGGCGUAAUGGUAACGCGUUUCCCUCCUAAGGAGACGAUUGCGGGUUCGAGUCCCGUACGGAGCG [G1A G6A C27U A43C C46U A70G] | -0.285
AGUCCAUUGGCGUAAUGGUAACGCGUUUCCCUCCUAAGGAGACGACUGCGGGUUCGAGUCCCGUACGGGUUG [G1A U2G G6A C27U A43C A69G A70U C71U] | -0.484
GCUCCAUUGGCGUAAUGGUAACGCGUCUCCCUCCUAAGGAGACGAUUGCGGGUUCGAGUCCCGUACGGAGUG [U2C G6A A43C C46U A70G C71U] | -0.112
AUUCCUUUGGCGUAAUGGUAACGCGUCUCCCUCCUAAGGAGAAGAUUGCGGGUUCGAGUCCCGUAAGGGGCG [G1A G6U C46U C66A A69G A70G] | -0.158
GCUCCUUUGGCGUAAUGGUAACGCGUUUCCCUCCUAAGGAGAAGAUUGCGGGUUCGAGUCCCGUACGGGGUG [U2C G6U C27U C46U A69G A70G C71U] | -0.244
ACUCCGUUGGCGUAAUGGUAACGCGUUUCCCUCCUAAGGAGACGAUUGCGGGUUCGAGUCCCGUAUGGAUUG [G1A U2C C27U A43C C46U C66U A70U C71U] | -0.297
ACUCCGUUGGCGUAAUGGUAACGCGUUUCCCUCCUAAGGAGACGAUUGCGGGUUCGAGUCCCGUAAGGAGUG [G1A U2C C27U A43C C46U C66A A70G C71U] | -0.16
GGUCCUUUGGCGUAAUGGUAACGCGUUUCCCUCCUAAGGAGACGACUGCGGGUUCGAGUCCCGUAUGGAUCG [U2G G6U C27U A43C C66U A70U] | -0.219
